According to ChEMBL document CHEMBL1139401, “5-(4-Chlorophenyl)-5,6-dihydro-1,3-oxazepin-7(4H)-one derivatives as lipophilic cyclic analogues of baclofen: design, synthesis, and neuropharmacological evaluation” (2008):

Assays:
Type in all cases: functional
Details in all cases: route intraperitoneal
Mus musculus [1] = experiment: Muscle relaxant activity in albino mouse at 3 mg/kg, ip after 90 mins by traction test; set-up: scale not given: the % may be the effect or the level left
Procedure, shortened: (§1)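 Traction test in male albino mice (20–25 g), five per group, given drug ip in DMSO. Success required touching the wire with at least one hind paw within 5 s; otherwise scored as failure. Mice were tested 30, 45, 60 and 90 min after dosing, immediately before the rotarod. Results are % successful, mean ± SEM.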

Mus musculus [2] = experiment: Decrease in cognitive impairment in albino mouse assessed as retention latency at 3 mg/kg, ip after 30 mins by passive avoidance reflex test
Procedure, shortened: (§2)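 Passive avoidance in male albino mice (20–25 g), five per group, housed singly from the day before training. Drug in DMSO was given ip 30, 45, 60 or 90 min before the training trial. Mice were put in the light side of a two-compartment apparatus and the door to the dark side was opened. The retention test next day used the shock generator off. Latency reported as mean ± SEM.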

Mus musculus [3] = experiment: Neuropharmacological effect in albino mouse assessed as endurance time at 3 mg/kg, ip after 45 mins by rotarod test
Procedure, shortened: (§3)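 For the rotarod, the cylinder was 6 cm diameter, 30 cm high and turned at 12 rpm. Male albino mice were trained the day before to stay on for 300 s, and those not reaching this were excluded. Endurance time (max 300 s) was measured 30, 45, 60 and 90 min after ip drug in DMSO or vehicle. Five mice per group; mean ± SEM.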

Mus musculus [4] = experiment: Analgesic activity in albino mouse assessed as retention latency at 3 mg/kg, ip after 30 mins by hot plate test
Procedure, shortened: (§4)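 Male albino mice (20–25 g), five per group, given drug in DMSO ip; vehicle controls got DMSO alone. Mice were placed in a glass cylinder on a 54 °C metal plate. Latency to hind-paw lick or jump was recorded, with a 30 s cut-off. Testing was 30, 45, 60 and 90 min post-injection. Values are mean ± SEM.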

Mus musculus [5] = experiment: Decrease in cognitive impairment in albino mouse assessed as retention latency at 3 mg/kg, ip after 90 mins by passive avoidance reflex test; procedure, shortened: as §2
Mus musculus [6] = experiment: Neuropharmacological effect in albino mouse assessed as spontaneous locomotor activity at 3 mg/kg, ip after 90 mins
Procedure, shortened: (§5)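 Male albino mice (20–25 g), five per group, got ip drug in DMSO or DMSO vehicle and went back to their home cages. After 30, 45, 60 or 90 min each was placed alone in a Plexiglas box and spontaneous locomotor activity was recorded. Tests were run in the morning. Values are mean ± SEM.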

Mus musculus [7] = experiment: Decrease in cognitive impairment in albino mouse assessed as retention latency at 3 mg/kg, ip after 45 mins by passive avoidance reflex test; procedure, shortened: as §2
Mus musculus [8] = experiment: Neuropharmacological effect in albino mouse assessed as endurance time at 3 mg/kg, ip after 30 mins by rotarod test; procedure, shortened: as §3
Mus musculus [9] = experiment: Neuropharmacological effect in albino mouse assessed as spontaneous locomotor activity at 3 mg/kg, ip after 30 mins; procedure, shortened: as §5
Mus musculus [10] = experiment: Muscle relaxant activity in albino mouse at 3 mg/kg, ip after 60 mins by traction test; set-up: scale not given: the % may be the effect or the level left; procedure, shortened: as §1
Mus musculus [11] = experiment: Neuropharmacological effect in albino mouse assessed as endurance time at 3 mg/kg, ip after 60 mins by rotarod test; procedure, shortened: as §3
Mus musculus [12] = experiment: Analgesic activity in albino mouse assessed as retention latency at 3 mg/kg, ip after 60 mins by hot plate test; procedure, shortened: as §4
Mus musculus [13] = experiment: Muscle relaxant activity in albino mouse at 3 mg/kg, ip after 30 mins by traction test; set-up: scale not given: the % may be the effect or the level left; procedure, shortened: as §1
Mus musculus [14] = experiment: Analgesic activity in albino mouse assessed as retention latency at 3 mg/kg, ip after 45 mins by hot plate test; procedure, shortened: as §4
Mus musculus [15] = experiment: Neuropharmacological effect in albino mouse assessed as spontaneous locomotor activity at 3 mg/kg, ip after 45 mins; procedure, shortened: as §5
Mus musculus [16] = experiment: Neuropharmacological effect in albino mouse assessed as onset of loss of righting reflex at 3 mg/kg, ip
Procedure, shortened: (§6)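 Male albino mice (20–25 g), five per group, injected ip (drug in DMSO). Loss of righting reflex was inability to right within 30 s, after which mice were laid supine in a 90° trough. Return was righting twice within 1 min. Onset was recorded, and duration was the time from loss to return. Values are mean ± SEM.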

Mus musculus [17] = experiment: Decrease in cognitive impairment in albino mouse assessed as retention latency at 3 mg/kg, ip after 60 mins by passive avoidance reflex test; procedure, shortened: as §2
Mus musculus [18] = experiment: Neuropharmacological effect in albino mouse assessed as spontaneous locomotor activity at 3 mg/kg, ip after 60 mins; procedure, shortened: as §5
Mus musculus [19] = experiment: Neuropharmacological effect in albino mouse assessed as duration of loss of righting reflex at 3 mg/kg, ip; procedure, shortened: as §6
Mus musculus [20] = experiment: Analgesic activity in albino mouse assessed as retention latency at 3 mg/kg, ip after 90 mins by hot plate test; procedure, shortened: as §4
Mus musculus [21] = experiment: Neuropharmacological effect in albino mouse assessed as endurance time at 3 mg/kg, ip after 90 mins by rotarod test; procedure, shortened: as §3
Mus musculus [22] = experiment: Muscle relaxant activity in albino mouse at 3 mg/kg, ip after 45 mins by traction test; set-up: scale not given: the % may be the effect or the level left; procedure, shortened: as §1

Compound	Activity (Mus musculus [1])	Activity (Mus musculus [2])	Activity (Mus musculus [3])	Activity (Mus musculus [4])	Activity (Mus musculus [5])	Activity (Mus musculus [6])	Activity (Mus musculus [7])	Activity (Mus musculus [8])	Activity (Mus musculus [9])	Activity (Mus musculus [10])	Activity (Mus musculus [11])	Activity (Mus musculus [12])	Activity (Mus musculus [13])	Activity (Mus musculus [14])	Activity (Mus musculus [15])	Activity (Mus musculus [17])	Activity (Mus musculus [18])	Activity (Mus musculus [20])	Activity (Mus musculus [21])	Activity (Mus musculus [22])	further results
CCCCCCCC/C=C/CCCCCCCC1=NCC(c2ccc(Cl)cc2)CC(=O)O1 (configuration not stated)	31%	146.23 s	175 s	9.34 s	68.44 s	9.25 m	110.36 s	198 s	11.45 m	33%	155 s	23.61 s	35%	15.77 s	9.33 m	75.44 s	10.61 m	28.43 s	128 s	35%	Activity (Mus musculus [16]): 38.65 min; Activity (Mus musculus [19]): 93.37 min
O=C1CC(c2ccc(Cl)cc2)CN=C(Cc2ccccc2)O1 (configuration not stated)	22%	125.64 s	185 s	9.53 s	65.34 s	0 m	106.56 s	234 s	0 m	25%	0 s	25.63 s	27%	15.38 s	0 m	70.34 s	0 m	28.73 s	0 s	25%	Activity (Mus musculus [16]): 42.12 min; Activity (Mus musculus [19]): 112.36 min
CCCCCCCCCCCCCC1=NCC(c2ccc(Cl)cc2)CC(=O)O1 (configuration not stated)	35%	147.24 s	174 s	8.33 s	67.56 s	13.11 m	109.34 s	219 s	15.24 m	35%	169 s	18.45 s	40%	15.32 s	13.73 m	82.36 s	14.76 m	26.13 s	133 s	40%	Activity (Mus musculus [16]): 32.16 min; Activity (Mus musculus [19]): 75.93 min
CC1=NCC(c2ccc(Cl)cc2)CC(=O)O1 (configuration not stated)	100%	163.23 s	300 s	8.12 s	164.56 s	40.13 m	163.23 s	300 s	45.24 m	100%	300 s	9.22 s	100%	8.22 s	43.46 m	160.43 s	42.79 m	9.33 s	300 s	100%	
CCCCCCCC1=NCC(c2ccc(Cl)cc2)CC(=O)O1 (configuration not stated)	100%	163.23 s	300 s	8.12 s	164.56 s	40.13 m	163.23 s	300 s	45.24 m	100%	300 s	9.23 s	100%	8.22 s	43.46 m	160.43 s	42.79 m	9.33 s	300 s	100%	
CCCCCCCCC1=NCC(c2ccc(Cl)cc2)CC(=O)O1 (configuration not stated)	100%	163.33 s	300 s	8.12 s	164.56 s	40.13 m	163.23 s	300 s	45.24 m	100%	300 s	9.23 s	100%	8.22 s	43.46 m	160.43 s	42.79 m	9.33 s	300 s	100%	
CCCCCCCCCCCC1=NCC(c2ccc(Cl)cc2)CC(=O)O1 (configuration not stated)	40%	152.34 s	188 s	7.82 s	72.45 s	15.66 m	114.73 s	232 s	20.12 m	40%	178 s	18.56 s	45%	13.21 s	16.21 m	88.14 s	14.11 m	24.43 s	145 s	43%	Activity (Mus musculus [16]): 38.23 min; Activity (Mus musculus [19]): 60.25 min
CCCCCCCCCCC1=NCC(c2ccc(Cl)cc2)CC(=O)O1 (configuration not stated)	100%	163.53 s	300 s	8.12 s	164.56 s	40.13 m	163.23 s	300 s	45.24 m	100%	300 s	9.23 s	100%	8.22 s	43.46 m	160.43 s	42.79 m	9.33 s	300 s	100%	
C=CCCCCCCCCC1=NCC(c2ccc(Cl)cc2)CC(=O)O1 (configuration not stated)	53%	148.82 s	198 s	8.32 s	95.45 s	18.56 m	118.32 s	222 s	25.36 m	50%	185 s	19.73 s	55%	14.34 s	20.56 m	95.35 s	19.43 m	21.42 s	155 s	50%	Activity (Mus musculus [16]): 36.63 min; Activity (Mus musculus [19]): 55.33 min
NCC(CC(=O)O)c1ccc(Cl)cc1 (configuration not stated) [BACLOFEN]	53%	125.34 s	225 s	13.42 s	128.56 s	35.64 m	121.46 s	214 s	30.21 m	53%	234 s	14.36 s	50%	15.35 s	28.48 m	121.44 s	30.76 m	14.22 s	254 s	52%	Activity (Mus musculus [16]): 20.24 min; Activity (Mus musculus [19]): 35.23 min
